Data published in PMC7239729 (Pharmacology, biochemistry, and behavior, 2020).
Values joined by “and” are separate entries in the source; they are usually repeats but may differ in a detail not shown here. Equal values may be shown once. Read-outs that look alike come from different tables or passages of the source.

Experiments:
mice = settings: ref Wiley et al., 2015, cited from earlier work
CB1 = settings: read-out: affinity; ref Wiley et al., 2015; cited from earlier work
male ICR mice = test: cannabinoid tetrad in mice; format: in vivo, mouse
[1] = same dosing procedure; ref Kevin et al., 2017b; cited from earlier work
hCB2 receptor [2] = target: T1, hCB2 receptor (Homo sapiens, UniProt P34972); test: agonist-stimulated [35S]GTPγS binding, hCB2 HEK293 membranes; format: biochemical; settings: for CP55,940 more potent than the compound: hCB2, [35S]GTPγS; for CP55,940 greater efficacy than the compound: hCB2, [35S]GTPγS Emax
[3] = rat plasma pharmacokinetics; format: in vivo
Procedure, shortened: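 Four 49-day-old male Long-Evans rats with jugular vein catheters, housed singly in metabolite cages. Test compound given i.p. at 3 mg/kg (3 mg/mL in 7.8% polysorbate 80/92.2% saline). Blood drawn 0.25 h before dosing and 0.25, 0.5, 1, 2, 4, 8 and 24 h after, into chilled K3EDTA. Plasma separated at 4 °C, extracted with acetonitrile (3:1) and analysed by LC-MS/MS.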

[4] = target: human CB1 (hCB1) receptor (Homo sapiens, UniProt P21554); format: binding; settings: at both receptors (hCB1 and hCB2)
hCB1 receptors = settings: ref Wouters et al., 2019; cited from earlier work
[5] = human liver microsome incubation; format: in vitro ADME
Procedure, shortened: (§1)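 Pooled liver microsomes (rat: IGS Sprague-Dawley; human: pooled) at 1 mg protein/mL final with 1 mM NADPH in 50 mM potassium phosphate, pH 7.4, 3 mM MgCl2. Mix preincubated 5 min at 37 °C, then test compound added to 1 μM. Triplicate incubations at 37 °C. Samples at 0, 5, 10, 30 and 60 min quenched in acetonitrile, then extracted with acetonitrile (3:1) and analysed by LC-MS/MS.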

[6] = target: human CB2 (hCB2) receptor (Homo sapiens, UniProt P34972); test: [3H]CP55,940 competition binding, hCB2 HEK293 membranes
[7] = rat liver microsome incubation; format: in vitro ADME
Procedure, shortened: as §1

[8] = system: mice trained to discriminate THC (5.6 mg/kg, i.p.) from vehicle; test: THC drug discrimination in mice; format: in vivo, mouse; settings: for substitution for THC / effect on response rates compared to vehicle: i.p.; for substitution for THC: EG-018 10 – 100 mg/kg, full substitution ≥ 80% drug-aperture responding; for effect on response rates compared to vehicle: substitution tests; for ED50: Mus musculus
hCB1 receptor [9] = target: T2, hCB1 receptor (Homo sapiens, UniProt P21554); test: biochemical; format: biochemical
hCB1 receptor [10] = target: T2, hCB1 receptor; test: cell-based; format: cell-based
hCB2 receptor [11] = target: T1, hCB2 receptor; test: inhibition of forskolin-stimulated cAMP production; format: cell-based; settings: for CP55,940 more potent than the compound: hCB2, cAMP
[12] = metabolite analysis in mouse urine; format: in vivo; settings: mice, 30 mg/kg i.p., pooled 24 h urine, LC-MS
[13] = rimonabant 3 mg/kg i.v. 10 min before EG-018 56 mg/kg i.v.
[14] = male, Long-Evans, rat, plasma, ip, 3 mg/kg
[15] = human, pooled human liver microsomes, pH 7.4
[16] = Sprague-Dawley, rat, pooled rat liver microsomes, pH 7.4
[17] = HEK293, read-out: % of CP55,940 Emax
[18] = i.p., 30 min, THC 3, 10 or 56 mg/kg, EG-018 1-100 mg/kg
[19] = i.p., THC 3, 10 or 56 mg/kg, EG-018 1-100 mg/kg

T2 sequence (P21554 whole entry): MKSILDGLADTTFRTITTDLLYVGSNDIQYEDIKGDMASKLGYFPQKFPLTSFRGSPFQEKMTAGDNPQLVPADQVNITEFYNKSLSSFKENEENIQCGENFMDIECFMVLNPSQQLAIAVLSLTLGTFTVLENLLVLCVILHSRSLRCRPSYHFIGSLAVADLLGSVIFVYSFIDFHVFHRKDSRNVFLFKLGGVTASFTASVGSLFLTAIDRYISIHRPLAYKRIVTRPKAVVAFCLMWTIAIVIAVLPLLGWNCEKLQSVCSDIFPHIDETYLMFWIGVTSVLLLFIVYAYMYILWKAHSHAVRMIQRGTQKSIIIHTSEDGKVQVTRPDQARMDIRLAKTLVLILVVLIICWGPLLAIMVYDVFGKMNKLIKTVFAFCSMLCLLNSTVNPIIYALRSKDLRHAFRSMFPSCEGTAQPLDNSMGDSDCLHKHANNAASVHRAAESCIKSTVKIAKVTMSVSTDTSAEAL
human CB2 (hCB2) receptor, sequence (P34972 whole entry): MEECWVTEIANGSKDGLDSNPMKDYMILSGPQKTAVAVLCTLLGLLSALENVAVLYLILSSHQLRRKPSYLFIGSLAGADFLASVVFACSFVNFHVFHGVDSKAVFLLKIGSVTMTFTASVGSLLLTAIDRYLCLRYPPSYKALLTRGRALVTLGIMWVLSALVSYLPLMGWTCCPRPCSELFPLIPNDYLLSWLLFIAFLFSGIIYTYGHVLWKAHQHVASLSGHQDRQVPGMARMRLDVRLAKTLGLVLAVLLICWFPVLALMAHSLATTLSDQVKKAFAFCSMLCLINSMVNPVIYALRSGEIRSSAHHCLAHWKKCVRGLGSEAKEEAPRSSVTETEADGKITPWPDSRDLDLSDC
T1 sequence (P34972 whole entry): as above
human CB1 (hCB1) receptor, sequence (P21554 whole entry): as the sequence (P21554 whole entry) above

Q: Which tetrad effects (mice; 56 mg/kg i.v.) does the source give for `O=C(c1cccc2ccccc12)c1nc2ccccc2n1CCCCCF` [FUBIMINA] here?
A: Its tetrad effects is “produced marked tetrad effects in all four measures”.

Q: And the tetrad effects (mice; doses up to 100 mg/kg i.p.)?
A: The tetrad effects was “largely without effect”.

Q: What about the Ki (CB1) of the same compound?
A: The Ki was 0.296 µM.

Q: What does the source list for `Cc1c(C(=O)NN2CCCCC2)nn(-c2ccc(Cl)cc2Cl)c1-c1ccc(Cl)cc1` [rimonabant, reference compound]?
A: antagonism of FUBIMINA tetrad effects (mice; rimonabant 3 mg/kg i.v. before FUBIMINA 56 mg/kg i.v.): reversed; antagonism of EG-018-induced catalepsy (male ICR mice; [13]): attenuated catalepsy; antagonism of EG-018-induced hypomotility (male ICR mice; [13]): did not significantly reduce; antagonism of EG-018-induced hypothermia (male ICR mice; [13]): did not significantly reduce hypothermia

Q: With `CCCCCn1cc(C(=O)Nc2cccc3ccccc23)c2ccccc21` [NNEI] as the compound, how does the Tmax [1] read?
A: Its Tmax is “approximately 0.5 hours”.

Q: For `CCCCCn1nc(C(=O)Nc2cccc3ccccc23)c2ccccc21` [MN-18], which Tmax [1] is on record?
A: The Tmax was ~2.5 h.

Q: For `CCCCC/C=C\C/C=C\C/C=C\C/C=C\CCCC(=O)NCCO` [anandamide], which “CP55,940 more potent than the compound” value (hCB2 receptor [2]) is on record?
A: Its value is 200 fold.

Q: What about the “CP55,940 greater efficacy than the compound” value (hCB2 receptor [2]) of the same compound?
A: Its value is 2.5 fold.

Q: What about the Emax (hCB2 receptor [2]; read-out: Emax±SEM) of the same compound?
A: Its Emax is 49.2 ± 2.25%.

Q: What does the source list for `CCCCCn1c2ccccc2c2cc(C(=O)c3cccc4ccccc34)ccc21` [EG-018, Naphthalen-1-yl(9-pentyl-9H-carbazol-3-yl)methanone]?
A: AUC(0-inf) [3, 14]: 0.168 µg·h/mL; AUC(0-t) [3, 14]: 0.154 µg·h/mL; Cmax [3, 14]: 0.026 µg/mL; Tmax [3, 14]: 2 h; half-life ([3]; male, Long-Evans, rat, plasma, ip, 3 mg/kg, Half life (h), rat plasma, 3 mg/kg i.p.): 2.5 h; CL/F (mL/min/kg body wt.) ([3]; rat plasma, 3 mg/kg i.p., observed apparent clearance): 520.93 mL/min/kg body wt.; Half life ([3]; rat plasma, 3 mg/kg i.p., 3 mg/kg): 2.53 h; lower affinity than CP55,940 [4]: 10- to 40 fold; greater potency for mini-Gαi over beta arrestin-2 (hCB1 receptors): 26 fold; CLH (mL/min/kg body wt.) ([5]; human liver microsomes, estimated hepatic clearance): 19.03 mL/min/kg body wt.; CLint (mL/min/kg body wt.) ([5]; human liver microsomes, estimated intrinsic clearance): 393.09 mL/min/kg body wt.; ER ([5]; human liver microsomes, extraction ratio): 0.95; half-life at 1 μM [5, 15]: 2.04 min; microsomal CLint at 1 μM [5, 15]: 340 µL/min/mg; EC50 (hCB2 receptor [2]): 0.0113 µM; CP55,940 more potent than the compound (hCB2 receptor [2]): 12 fold; CP55,940 greater efficacy than the compound (hCB2 receptor [2]): 2.5 fold; Emax (hCB2 receptor [2]; read-out: % of CP55,940 Emax): 40%; Emax (hCB2 receptor [2]; read-out: Emax±SEM): 46.2 ± 2.72%; Ki ([6]; Ki (nM), hCB2, HEK293 membranes, [3H]CP55,940): 8 nM and 7.76 nM; greater affinity for hCB2 over hCB1 ([6]; Ki ratio hCB1/hCB2): approximately 3 fold; half-life at 1 μM [7, 16]: 4.29 min; microsomal CLint at 1 μM [7, 16]: 160 µL/min/mg; CLH (mL/min/kg body wt.) ([7]; rat liver microsomes, estimated hepatic clearance): 46.39 mL/min/kg body wt.; CLint (mL/min/kg body wt.) ([7]; rat liver microsomes, estimated intrinsic clearance): 290.77 mL/min/kg body wt.; ER ([7]; rat liver microsomes, extraction ratio): 0.84; substitution for THC [8]: did not substitute for THC at any dose; effect on response rates compared to vehicle [8]: Neither THC nor EG-018 significantly affected response rates; less potent than CP55,940 (hCB1 receptor [9]; hCB1, [35S]GTPγS): approximately 90 fold; CP55,940 greater efficacy than the compound (hCB1 receptor [9]; hCB1, [35S]GTPγS Emax): 3.5 fold; less efficacy than THC (hCB1 receptor [9]; hCB1, [35S]GTPγS Emax): approximately 2 fold; activity in [35S]GTPγS binding (hCB1 receptor [9]; initial studies, ligands not pre-equilibrated prior to addition of [35S]GTPγS (data not shown)): appeared to be inactive; Emax (hCB1 receptor [9]; read-out: % of CP55,940 Emax): 28%; Emax (hCB1 receptor [9]; read-out: Emax±SEM): 73.9 ± 9.12%; Emax (hCB1 receptor [10]; [17]): 73%; Emax (hCB1 receptor [10]; HEK293, read-out: Emax±SEM): 32.9 ± 2.27%; CP55,940 more potent than the compound (hCB1 receptor [10]; hCB1, cAMP): 53 fold; antinociception (tail-flick) (male ICR mice; 56 mg/kg i.v.): did not significantly elicit antinociceptive behavior; catalepsy (ring immobility) (male ICR mice; 56 mg/kg i.v.): catalepsy; rectal temperature (male ICR mice; 56 mg/kg i.v.): hypothermia; locomotor activity (male ICR mice; 56 mg/kg i.v., 5 min): hypomotility; locomotor activity (male ICR mice; [18]): did not produce significant effects in any of the four assays; antinociception (tail-flick) (male ICR mice; [19]): did not produce significant effects in any of the four assays; catalepsy (ring immobility) (male ICR mice; [19]): did not produce significant effects in any of the four assays; rectal temperature (male ICR mice; [19]): did not produce significant effects in any of the four assays; EC50 (hCB2 receptor [11]): 0.182 µM; Emax (hCB2 receptor [11]; [17]): 48%; Emax (hCB2 receptor [11]; HEK293, read-out: Emax±SEM): 28.1 ± 6.14%; CP55,940 more potent than the compound (hCB2 receptor [11]): 114 fold; parent compound or metabolites in urine [12]: No intact parent compound or metabolites were identified

Q: With `CCCCCCC(C)(C)c1ccc([C@@H]2C[C@H](O)CC[C@H]2CCCO)c(O)c1` [CP55,940, reference compound] as the compound, how does the “greater potency for mini-Gαi over beta arrestin-2” value (hCB1 receptors) read?
A: Its value is “four-fold shift in potency”.

Q: For `CCCCCc1cc(O)c2c(c1)OC(C)(C)[C@@H]1CCC(C)=C[C@@H]21` [THC, delta-9-tetrahydrocannabinol], which ED50 ([8]; ip, read-out: ED50, substitution for THC) is on record?
A: The ED50 was 2.2 mg/kg.

Q: What about the ED50 ([8]; ip, read-out: ED50 of THC after EG-018 pretreatment) of the same compound?
A: Its ED50 is 1.2 mg/kg.

Q: And the ED50 ([8]; read-out: ED50 of THC after vehicle pretreatment)?
A: Its ED50 is 1.5 mg/kg.

Q: What about the “substitution for THC” value [8] of the same compound?
A: Its value is “fully substituted for itself”.

Q: And the “effect on response rates compared to vehicle” value [8]?
A: The value was “Neither THC nor EG-018 significantly affected response rates”.

Q: And the locomotor activity (male ICR mice; [18])?
A: Its locomotor activity is “hypomotility”.

Q: And the “antinociception (tail-flick)” value (male ICR mice; [19])?
A: The value was “anti-nociception”.

Q: And the “catalepsy (ring immobility)” value (male ICR mice; [19])?
A: The value was “catalepsy”.

Q: What about the rectal temperature (male ICR mice; [19]) of the same compound?
A: Its rectal temperature is “hypothermia”.

Q: And the Emax (hCB2 receptor [11]; [17])?
A: Its Emax is 45%.

Q: And the Emax (hCB2 receptor [11]; HEK293, read-out: Emax±SEM)?
A: Its Emax is 27.3 ± 3.68%.

Q: What about the “CP55,940 more potent than the compound” value (hCB2 receptor [11]) of the same compound?
A: Its value is 26 fold.
